Experimental data reported in ChEMBL document CHEMBL4261550, “Triazolopyrimidines identified as reversible myeloperoxidase inhibitors” (Medchemcomm, 2017).
Active and inactive are the calls of the source. The calls are words filed in the database; no cut-off is given here.

Key:
[1] = biological target: T1, Myeloperoxidase (Homo sapiens, UniProt P05164); assay: Inhibition of human MPO assessed as reduction in enzyme-mediated chlorination by measuring reduction in HOCl formation preincubated for 10 mins followed by H2O2/NaCl addition and measured at 30 secs time interval for 5 mins by APF dye based fluorescence assay
T1 sequence (P05164 whole entry): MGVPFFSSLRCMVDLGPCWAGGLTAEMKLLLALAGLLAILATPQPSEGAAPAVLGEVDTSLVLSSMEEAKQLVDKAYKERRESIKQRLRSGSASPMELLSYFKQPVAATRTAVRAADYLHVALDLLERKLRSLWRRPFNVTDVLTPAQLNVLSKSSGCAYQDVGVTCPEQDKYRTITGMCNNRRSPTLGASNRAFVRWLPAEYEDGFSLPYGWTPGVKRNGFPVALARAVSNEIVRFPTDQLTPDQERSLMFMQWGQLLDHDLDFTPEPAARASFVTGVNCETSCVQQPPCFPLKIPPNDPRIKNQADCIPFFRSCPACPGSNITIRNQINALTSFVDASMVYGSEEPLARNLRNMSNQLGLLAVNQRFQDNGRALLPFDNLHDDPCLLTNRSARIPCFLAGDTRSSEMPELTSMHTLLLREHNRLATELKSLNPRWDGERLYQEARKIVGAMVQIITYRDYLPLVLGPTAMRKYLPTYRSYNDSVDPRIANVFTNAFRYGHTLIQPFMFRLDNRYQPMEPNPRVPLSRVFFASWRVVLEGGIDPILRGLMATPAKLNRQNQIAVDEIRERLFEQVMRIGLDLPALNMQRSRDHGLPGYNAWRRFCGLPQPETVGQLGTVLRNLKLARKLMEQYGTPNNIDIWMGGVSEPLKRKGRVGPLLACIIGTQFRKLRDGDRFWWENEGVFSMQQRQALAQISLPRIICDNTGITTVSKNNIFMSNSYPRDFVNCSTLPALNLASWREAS

[2] = biological target: T1, Myeloperoxidase; assay: Inhibition of human MPO peroxidase activity in presence of H2O2 measured at 30 secs time interval for 5 mins by amplex red reagent based fluorescence assay
[3] = Redox activity assessed as conversion of resazurin reagent to resorufin at 10 uM after 30 mins by fluorescence assay relative to control; assay type: physicochemical; conditions: 0.5 h
How it was run: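 Redox counterscreen: compound 10 μM final incubated with 5 μM resazurin reagent (final) 30 min; fluorescence intensity read; normalized to a reactive styrylpyrimidotriazinedione standard at 10 μM as 100%.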

[4] = organism: Homo sapiens; assay: Selectivity ratio of IC50 for recombinant human C-terminal His6-tagged TPO (15 to 839 residues) expressed in baculovirus infected insect cells to IC50 for human MPO
How it was run: (§1)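 TPO residues 15–839 with C-terminal His6, baculovirus/T. ni expressed, purified by Ni affinity, anion exchange and size exclusion; 4.0 nM in 100 mM KPi pH 7.4, 10 min rt preincubation with inhibitor; then 400 μM KI/240 μM 3-iodotyrosine mix and 20 μM H2O2 (added solutions); 3,5-iodotyrosine formation monitored.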

[5] = organism: Homo sapiens; assay: Selectivity ratio of IC50 for recombinant human LPO isoform-1 (26 to 712 residues) expressed in baculovirus infected insect cells to IC50 for human MPO
How it was run: as §1, with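 “LPO isoform 1” for “TPO”, “26–712,” for “15–839 with C-terminal His6,”, “cation exchange, hydrophobic interaction” for “Ni affinity, anion exchange”, “2.0” for “4.0”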

[6] = Hypochlorus scavenging activity at 10 uM in presence of sodium hypochlorite after 15 mins by APF dye based fluorescence assay relative to control; assay type: functional
How it was run: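 NaOCl-scavenger counterscreen in 1536-well format: 50 μM NaOCl in place of MPO with APF reagent, compound 10 μM final; fluorescence intensity read after 15 min incubation; ≥20% loss of fluorescence flagged as interference.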

[7] = biological target: T2, Myeloperoxidase (Homo sapiens) (UniProt P05164); assay: Inhibition of human MPO assessed as reduction in enzyme-mediated chlorination by measuring reduction in HOCl formation at 10 uM preincubated for 10 mins followed by H2O2/NaCl addition and measured at 30 secs time interval for 5 mins by APF dye based fluorescence assay relative to control
T2 sequence (whole entry): T1 sequence (P05164 whole entry)
How it was run: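 HTS APF chlorination, 1536-well: 1.75 nM human MPO with 20 μM H2O2 final, compound 10 μM final, preincubated 10 min; APF reagent added, fluorescence 485/535 nm read every 30 s for 5 min; slope normalized to DMSO (0%) and no-MPO wells (100% inhibition).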

[8] = biological target: T3, Eosinophil peroxidase (Homo sapiens, UniProt P11678); assay: Inhibition of eosinophil peroxidase (unknown origin)assessed as reduction in H2O2-catalyzed 3-bromo tyrosine formation using tyrosine and potassium bromide preincubated for 10 mins followed by tyrosine/potassium bromide/H2O2 addition and measured after 15 mins by RP-UPLC analysis
T3 sequence (P11678 whole entry): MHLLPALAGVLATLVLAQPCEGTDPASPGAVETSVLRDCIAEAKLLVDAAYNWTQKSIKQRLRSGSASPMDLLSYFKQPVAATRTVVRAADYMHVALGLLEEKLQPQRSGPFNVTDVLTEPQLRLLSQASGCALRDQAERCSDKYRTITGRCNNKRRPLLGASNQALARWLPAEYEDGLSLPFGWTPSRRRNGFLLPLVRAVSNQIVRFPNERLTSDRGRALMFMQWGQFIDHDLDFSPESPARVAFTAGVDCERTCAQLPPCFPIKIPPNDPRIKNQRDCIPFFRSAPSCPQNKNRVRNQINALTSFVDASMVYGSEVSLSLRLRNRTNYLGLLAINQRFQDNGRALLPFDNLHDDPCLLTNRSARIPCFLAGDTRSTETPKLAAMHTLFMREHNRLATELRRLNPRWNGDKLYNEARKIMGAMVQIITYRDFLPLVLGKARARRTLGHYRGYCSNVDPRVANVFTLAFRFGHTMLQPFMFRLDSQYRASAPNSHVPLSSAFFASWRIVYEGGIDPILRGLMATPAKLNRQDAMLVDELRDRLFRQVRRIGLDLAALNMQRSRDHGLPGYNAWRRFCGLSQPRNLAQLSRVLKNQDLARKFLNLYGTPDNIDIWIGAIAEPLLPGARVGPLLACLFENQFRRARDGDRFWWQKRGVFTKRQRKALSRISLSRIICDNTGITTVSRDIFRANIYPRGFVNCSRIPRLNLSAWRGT
How it was run: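 Commercial EPX, purity ≥98%, 0.6 μM, in 100 mM KPi pH 7.4, preincubated with inhibitor 10 min at rt; then 400 μM tyrosine/1200 μM KBr mix, followed by 20 μM H2O2 (added solutions); 3-bromotyrosine quantified by reversed-phase LC, column 60 °C, MeOH/TFA gradient.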

[9] = biological target: T2, Myeloperoxidase (Homo sapiens); assay: Substrate activity at human MPO assessed as reversion of enzyme to resting state at 40 uM in presence of H2O2 by stopped flow assay
How it was run: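 Stopped-flow at 25 °C: syringe 1 with 2 μM MPO and 5 μM H2O2 in phosphate buffer, syringe 2 with inhibitor and 5 μM H2O2; equal volumes rapidly mixed, spectra acquired in PDA mode to follow several MPO species; representative of numerous replicates.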

IC50 [1] [nM] | IC50 [2] [nM] | Activity [3] | inhibition [7] [%] | IC50 [8] [nM] | Activity [9] | SMILES | Ratio IC50 [4] | Ratio IC50 [5] | Activity [6] [%]
110 | 110 | Not Active | 30 | 15 | inactive | Nc1nc(OCc2ccccc2)c2[nH]nnc2n1 | > 10 | > 10 | < 20
360 | 840 | Not Active | 30 | 160 | Active | Nc1ccc(Oc2cc(Cl)c(Cl)cc2Cl)cn1 | > 10 | > 10 | < 20
